SMILES strings stand for the structures. Calls of active or inactive are those of the source. No cut-off for these calls is given here.

For assay [1], the system named is MCF7. Kind of assay: Antiproliferative activity against human MCF7 cells assessed as appearance of flattened phenotype at 4 uM after 14 days by coomassie staining. Format: functional, cell-based. In a few lines:
(§1)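 Retrovirally transduced shRNA (GFP control, p53, or two independent 53BP1 hairpins in pRETROSUPER); cells grown in DMEM with 10% fetal calf serum at 37 °C, 5% CO2; left untreated or given 4 µM nutlin-3 for 14 days; cell density shown by Coomassie staining, morphology inspected.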

Assay [2] relates to MCF7. The experiment in a line: Induction of apoptosis in human MCF7 cells transfected with p53-targeting iRNA-based shRNA at 4 uM after 14 days by BrdU incorporation assay. It counts as functional, cell-based. (In general: Incorporation of labelled thymidine or its analogues reports DNA synthesis.)
In assay [3] the test system is MCF7. Kind of assay: Antiproliferative activity against human MCF7 cells transfected with p53-targeting iRNA-based shRNA assessed as effect on cellular morphology at 4 uM after 14 days by coomassie staining. Format: functional, cell-based. In a few lines:
as §1

Assay [4] concerns MCF7. Kind of assay: Induction of p53 expression in human MCF7 cells by Western blot analysis. Format: functional, cell-based. In a few lines:
(§2)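 MCF-7 expressing GFP control shRNA or either of two 53BP1 shRNAs; lysates immunoblotted for 53BP1, p53 (DO-1), p21 (C19) and MDM2 (2A10, SMP14) after SDS-PAGE transfer to nitrocellulose.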

The subject of assay [5] is MCF7. The experiment in a line: Induction of cell cycle arrest in human MCF7 cells transfected with p53-targeting iRNA-based shRNA at 4 uM after 14 days by BrdU incorporation assay. It counts as functional.
Assay [6] has as its system MCF7. The experiment in a line: Antiproliferative activity against human MCF7 cells at 4 uM after 14 days by coomassie staining. It counts as functional, cell-based. In a few lines: as §1
Assay [7] has as its system MCF7. Kind of assay: Induction of p53 expression in human MCF7 cells assessed as increase in p21CIP1 level after 18 hrs by Western blot method in presence of 2.5 mM caffeine. Format: functional, cell-based. In a few lines:
(§3)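 MCF-7 pretreated 12 h with 2.5 mM caffeine (or not), then exposed to increasing nutlin-3 concentrations for 18 h; lysates run on SDS-PAGE, blotted to nitrocellulose and probed for p53 (DO-1) and p21 (C19).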

The test system of assay [8] is MCF7. The experiment in a line: Induction of cell cycle arrest in human MCF7 cells transfected hnRNPK-targeting iRNA-based shRNA at 4 uM after 14 days by BrdU incorporation assay. Format: functional.
Assay [9] concerns MCF7. The experiment in a line: Induction of cell cycle arrest in human MCF7 cells 53BP1-targeting iRNA-based shRNA assessed as accumulation at S phase at 4 uM after 48 hrs by BrdU incorporation assay. It counts as functional. In a few lines:
(§4)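 MCF-7 carrying shRNA against GFP (control), p53 or 53BP1, untreated or given 4 µM nutlin-3 for 48 h; 10 µM BrdU pulse 30 min before harvest; ethanol fixation, HCl-Triton permeabilization, borate neutralization; anti-BrdU plus FITC secondary, propidium iodide with RNase; 10,000 cells per sample by flow cytometry; S-phase percentage = BrdU-positive fraction.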

For a further assay, the system named is A549. The experiment in a line: Antiproliferative activity against human A549 cells transfected with 53BP1-targeting iRNA-based shRNA assessed as effect on cellular morphology at 4 uM after 14 days by coomassie staining. Format: functional, cell-based. In a few lines:
as §1

Assay [10] relates to BJ. Kind of assay: Induction of p21CIP1 expression in irradiated human BJ cells at 3 uM by Western blot analysis. It counts as functional, cell-based. In a few lines: (§5)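 Normal BJ fibroblasts, with or without 2 Gy irradiation, treated with increasing nutlin-3 concentrations; SDS-PAGE and nitrocellulose immunoblot for p53 stabilization and p21 induction.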
(In general: Immunoblotting shows a protein as a band on a membrane.)

Assay [11] deals with MCF7. Kind of assay: Induction of apoptosis in human MCF7 cells co-transfected with 53BP1-targeting iRNA-based shRNA at 4 uM after 14 days by BrdU incorporation assay. Format: functional, cell-based.
Assay [12] concerns BJ. Kind of assay: Induction of p21 expression in irradiated human BJ cells at 3 uM by Western blot analysis. It counts as functional, cell-based. In a few lines:
as §5

The test system of assay [13] is MCF7. Kind of assay: Induction of cell cycle arrest in human MCF7 cells p53-targeting iRNA-based shRNA assessed as accumulation at S phase at 4 uM after 48 hrs by BrdU incorporation assay. It counts as functional. In a few lines: as §4
Assay [14] deals with MCF7. The experiment in a line: Induction of CDKN1A gene expression in human MCF7 cells transfected with 53BP1-targeting iRNA-based shRNA by Western blot analysis. Format: functional, cell-based. In a few lines:
as §2

Assay [15] concerns MCF7. Kind of assay: Induction of p53 expression in human MCF7 cells transfected with 53BP1-targeting iRNA-based shRNA by Western blot analysis. It counts as functional, cell-based. In a few lines:
as §2

Assay [16] concerns MCF7. The experiment in a line: Antiproliferative activity against human MCF7 cells transfected with 53BP1-targeting iRNA-based shRNA assessed as effect on cellular morphology at 4 uM after 14 days by coomassie staining. Format: functional, cell-based. In a few lines: as §1
The test system of assay [17] is MCF7. Kind of assay: Induction of p53 accumulation in human MCF7 cells after 18 hrs by Western blot analysis in presence of 2.5 mM caffeine. It counts as functional, cell-based. In a few lines:
as §3

Assay [18] deals with MCF7. Kind of assay: Induction of cell cycle arrest in human MCF7 cells transfected with 53BP1-targeting iRNA-based shRNA at 4 uM after 48 hrs by BrdU incorporation assay.

On to `COc1ccc(C2=N[C@@H](c3ccc(Cl)cc3)[C@@H](c3ccc(Cl)cc3)N2C(=O)N2CCNC(=O)C2)c(OC(C)C)c1` [NUTLIN-3], for which the result in the assay with MCF7 [1], with MCF7 [4], in the assay on MCF7 [5], with MCF7 [6], in the assay with MCF7 [8] and with BJ [10] was Active. The result in the assay on BJ [12], in the assay on MCF7 [15], in the assay on MCF7 [17] and with MCF7 [18] was Active. Besides, the outcome in the assay with MCF7 [2], in the assay with MCF7 [3], in the assay on MCF7 [7], in the assay with A549, in the assay on MCF7 [11] and in the assay with MCF7 [14] was inactive. In addition, the outcome with MCF7 [16] was inactive. In addition, the Activity in the assay with MCF7 [9] was found to be 17%; with MCF7 [13], 29%.

These data come from ChEMBL document CHEMBL1221179, “An shRNA barcode screen provides insight into cancer cell vulnerability to MDM2 inhibitors” (2006).
